From publication PMC6690761 (Bioorganic & medicinal chemistry letters, 2019)

Target: T1, murine PDS (Mus musculus, UniProt Q9R155)
T1 sequence (Q9R155 1-780): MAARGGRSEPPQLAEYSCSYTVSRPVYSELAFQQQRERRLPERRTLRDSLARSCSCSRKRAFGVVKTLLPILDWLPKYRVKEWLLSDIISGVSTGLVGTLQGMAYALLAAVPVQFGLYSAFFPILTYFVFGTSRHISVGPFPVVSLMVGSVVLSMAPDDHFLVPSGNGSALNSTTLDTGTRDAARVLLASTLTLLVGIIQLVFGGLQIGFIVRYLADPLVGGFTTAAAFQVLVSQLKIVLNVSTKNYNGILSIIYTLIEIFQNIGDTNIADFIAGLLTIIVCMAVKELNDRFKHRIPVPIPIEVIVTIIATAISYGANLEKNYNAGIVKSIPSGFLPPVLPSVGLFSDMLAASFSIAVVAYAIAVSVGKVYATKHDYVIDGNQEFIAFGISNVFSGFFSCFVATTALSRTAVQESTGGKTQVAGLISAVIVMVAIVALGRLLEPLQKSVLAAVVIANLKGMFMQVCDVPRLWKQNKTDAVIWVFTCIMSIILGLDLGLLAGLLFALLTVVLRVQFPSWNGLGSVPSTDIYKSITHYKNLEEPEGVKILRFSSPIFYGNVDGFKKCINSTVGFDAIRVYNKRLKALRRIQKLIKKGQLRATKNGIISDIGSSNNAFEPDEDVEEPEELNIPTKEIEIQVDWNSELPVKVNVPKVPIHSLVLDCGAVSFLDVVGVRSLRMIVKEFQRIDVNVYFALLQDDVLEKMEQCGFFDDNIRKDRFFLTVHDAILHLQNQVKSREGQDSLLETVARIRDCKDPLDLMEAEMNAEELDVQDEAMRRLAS
Assay: functional cell-based assay of PDS-mediated Cl-/I- exchange
Conditions: Fischer rat thyroid cells expressing murine PDS
Procedure, shortened: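 Fischer rat thyroid cells stably co-expressing murine pendrin and the halide-sensitive fluorescent protein EYFP-H148Q/I152L/F46L. Pendrin-mediated Cl–/I– exchange is followed through this halide-sensing fluorescent reporter. Inhibition is reported as IC50.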

Compound	PDS inhibition activity (in words)
Cn1nc(C(=O)O)c2c1CCN(C(=O)Nc1ccc(Cl)cc1)C2 [Compound 21]	minimal PDS inhibition activity
CCOC(=O)c1nn(C)c2c1CN(C(=O)Nc1ccc(Cl)cc1)CC2 [Compound 20]	minimal PDS inhibition activity
